This is an account of results in ChEMBL document CHEMBL1155685, “Antiproliferative triterpene saponins from Trevesia palmata” (J Nat Prod, 2000).

Usually IC50 stands for the concentration that gives 50% inhibition.

For assay [1], the system named is WEHI-164. As to the kind of experiment: Antiproliferative activity against mouse WEHI164 cells assessed as reduction of cell growth after 72 hrs by MTT method. Conditions: WEHI-164, 72 h. Type of assay: functional, cell-based. In outline: (§1)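 Cells (3.4 × 10^4) seeded in 96-well plates, left to adhere 2 h at 37 °C in 5% CO2. Medium replaced with fresh medium, then 1:4 serial dilutions of compound added. Incubation 72 h. MTT (5 mg/mL stock) added for 3 h. Crystals dissolved in 50% DMF/20% SDS, pH 4.5, and OD read at 620 nm. % dead cells = 100 − (OD treated/OD control)×100. IC50 taken versus control.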
(Tetrazolium assays rely on reduction of a dye to a coloured formazan, in cell work by metabolically active cells.)

Assay [2] relates to J774. As to the kind of experiment: Antiproliferative activity against mouse J774 cells assessed as reduction of cell growth after 72 hrs by MTT method. The assay is classed as cell-based. As to conditions: J774, 72 h. The method in brief: as §1
For assay [3], the system named is HEK293. Nature of the assay: Antiproliferative activity against HEK293 cells assessed as reduction of cell growth after 72 hrs by MTT method. As to conditions: Homo sapiens, HEK293, 72 h. The assay is classed as cell-based. The method in brief: as §1

As for `C[C@@H]1O[C@@H](O[C@H]2[C@H](O)[C@@H](O)[C@H](OC[C@H]3O[C@@H](OC(=O)[C@]45CCC(C)(C)C[C@H]4C4=CC[C@@H]6[C@@]7(C)CC[C@H](O[C@@H]8OC[C@H](O)[C@H](O)[C@H]8O[C@@H]8O[C@H](C)[C@@H](O)[C@H](O)[C@H]8O)[C@@](C)(CO)[C@@H]7CC[C@@]6(C)[C@]4(C)CC5)[C@H](O)[C@@H](O)[C@@H]3O)O[C@@H]2CO)[C@H](O)[C@H](O)[C@H]1O`, the IC50 in assay [1] is 1900 nM; in assay [2] it was 460 nM.

Turning to `C[C@@H]1O[C@@H](O[C@H]2[C@H](O)[C@@H](O)[C@H](OC[C@H]3O[C@@H](OC(=O)[C@]45CCC(C)(C)C[C@H]4C4=CC[C@@H]6[C@@]7(C)CC[C@H](O[C@@H]8OC[C@H](O)[C@H](O)[C@H]8O[C@@H]8O[C@@H](C)[C@H](O)[C@@H](O[C@@H]9O[C@H](CO)[C@@H](O)[C@H](O)[C@H]9O)[C@H]8O)C(C)(C)[C@@H]7CC[C@@]6(C)[C@]4(C)CC5)[C@H](O)[C@@H](O)[C@@H]3O)O[C@@H]2CO)[C@H](O)[C@H](O)[C@H]1O`, the figures for the IC50 in assay [1] and in assay [3] were 1800 nM and 520 nM, respectively.

`C[C@@H]1O[C@@H](O[C@H]2[C@H](O[C@H]3CC[C@@]4(C)[C@@H](CC[C@]5(C)[C@@H]4CC=C4[C@@H]6CC(C)(C)CC[C@]6(C(=O)O)CC[C@]45C)[C@]3(C)CO)OC[C@H](O)[C@@H]2O)[C@H](O)[C@H](O[C@@H]2O[C@H](CO)[C@@H](O)[C@H](O)[C@H]2O)[C@H]1O`: the IC50 in assay [2] was found to be 70 nM.

In the case of `C[C@@H]1O[C@@H](O[C@H]2[C@H](O)[C@@H](O)[C@H](OC[C@H]3O[C@@H](OC(=O)[C@]45CCC(C)(C)C[C@H]4C4=CC[C@@H]6[C@@]7(C)CC[C@H](O[C@@H]8OC[C@H](O)[C@H](O)[C@H]8O[C@@H]8O[C@@H](C)[C@H](O)[C@@H](O[C@@H]9O[C@H](CO)[C@@H](O)[C@H](O)[C@H]9O)[C@H]8O)C(C)(C)[C@@H]7CC[C@@]6(C)[C@]4(C)C[C@H]5O)[C@H](O)[C@@H](O)[C@@H]3O)O[C@@H]2CO)[C@H](O)[C@H](O)[C@H]1O`, the IC50 in assay [1] came out at 240 nM; in assay [3], 150 nM; in assay [2], 110 nM.

As to `C[C@@H]1O[C@@H](O[C@H]2[C@H](O[C@H]3CC[C@]4(C)[C@H]5CC=C6[C@@H]7CC(C)(C)CC[C@]7(C(=O)O)[C@H](O)C[C@@]6(C)[C@]5(C)CC[C@H]4C3(C)C)OC[C@H](O)[C@@H]2O)[C@H](O)[C@H](O[C@@H]2O[C@H](CO)[C@@H](O)[C@H](O)[C@H]2O)[C@H]1O`, the IC50 in assay [2] was determined as 190 nM.

For `C[C@@H]1O[C@@H](O[C@H]2[C@H](O)[C@@H](O)[C@H](OC[C@H]3O[C@@H](OC(=O)[C@]45CCC(C)(C)C[C@H]4C4=CC[C@@H]6[C@@]7(C)CC[C@H](O[C@@H]8OC[C@H](O)[C@H](O)[C@H]8O[C@@H]8O[C@H](C)[C@@H](O)[C@H](O)[C@H]8O)C(C)(C)[C@@H]7CC[C@@]6(C)[C@]4(C)CC5)[C@H](O)[C@@H](O)[C@@H]3O)O[C@@H]2CO)[C@H](O)[C@H](O)[C@H]1O`, the results for the IC50 in assay [3] and in assay [2] were 200 nM and 100 nM, respectively.

Consider `C[C@@H]1O[C@@H](O[C@H]2[C@H](O[C@H]3CC[C@]4(C)[C@H]5CC=C6[C@@H]7CC(C)(C)CC[C@]7(C(=O)O[C@@H]7O[C@H](CO[C@@H]8O[C@H](CO)[C@@H](O[C@@H]9O[C@@H](C)[C@H](O)[C@@H](O[C@@H]%10O[C@H](CO)[C@@H](O)[C@H](O)[C@H]%10O)[C@H]9O)[C@H](O)[C@H]8O)[C@@H](O)[C@H](O)[C@H]7O)CC[C@@]6(C)[C@]5(C)CC[C@H]4C3(C)C)OC[C@H](O)[C@@H]2O)[C@H](O)[C@H](O[C@@H]2O[C@H](CO)[C@@H](O)[C@H](O)[C@H]2O)[C@H]1O`, for which the IC50 in assay [3] was 170 nM; in assay [2], 180 nM.

Regarding `C[C@@H]1O[C@@H](O[C@H]2[C@H](O)[C@@H](O[C@@H]3O[C@H](CO)[C@@H](O)[C@H](O)[C@H]3O)[C@H](OC[C@H]3O[C@@H](OC(=O)[C@]45CCC(C)(C)C[C@H]4C4=CC[C@@H]6[C@@]7(C)CC[C@H](O[C@@H]8OC[C@H](O)[C@H](O)[C@H]8O[C@@H]8O[C@@H](C)[C@H](O)[C@@H](O[C@@H]9O[C@H](CO)[C@@H](O)[C@H](O)[C@H]9O)[C@H]8O)[C@@](C)(CO)[C@@H]7CC[C@@]6(C)[C@]4(C)CC5)[C@H](O)[C@@H](O)[C@@H]3O)O[C@@H]2C)[C@H](O)[C@H](O)[C@H]1O`, the IC50 is 260 nM in assay [1], 320 nM in assay [3] and 100 nM in assay [2].

For the compound `C[C@@H]1O[C@@H](O[C@H]2[C@H](O[C@H]3CC[C@]4(C)[C@H]5CC=C6[C@@H]7CC(C)(C)CC[C@]7(C(=O)O[C@@H]7O[C@H](CO[C@@H]8O[C@H](CO)[C@@H](O[C@@H]9O[C@@H](C)[C@H](O)[C@@H](O)[C@H]9O)[C@H](O)[C@H]8O)[C@@H](O)[C@H](O)[C@H]7O)CC[C@@]6(C)[C@]5(C)CC[C@H]4C3(C)C)OC[C@H](O)[C@@H]2O)[C@H](O)[C@H](O)[C@H]1O` [HEDERASAPONIN B], the IC50 was found to be 600 nM in assay [1] and 60 nM in assay [2].

In the case of `Sc1ncnc2nc[nH]c12` [MERCAPTOPURINE ANHYDROUS], the figures for the IC50 in assay [1] and in assay [2] were 17 nM and 3 nM, respectively.
